Most compounds without a hit are left out; they make up all but 3.5% or so of the library.
RGS4 inh: inhibitors of human RGS4 | HEK293 M3R/RGS4 inducible, Fluo-4 calcium flux; hits give high values; triggered by carbachol at its EC20 | P49798 | AID 463165 | B-score at 10 µM | hit rate 0.45% among 310,000;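 active = B-score, a plate-corrected calcium signal, over three deviations above library mean, with baseline fluorescence within five deviations of library mean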;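 also: RGS4 expression induced by doxycycline in cells with stable M3 receptor; B-score is computed from the integrated fluorescence ratio over baseline after carbachol; higher B-score means a larger calcium signal and so more RGS4 inhibition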
Target sequence (P49798 whole entry, looked up): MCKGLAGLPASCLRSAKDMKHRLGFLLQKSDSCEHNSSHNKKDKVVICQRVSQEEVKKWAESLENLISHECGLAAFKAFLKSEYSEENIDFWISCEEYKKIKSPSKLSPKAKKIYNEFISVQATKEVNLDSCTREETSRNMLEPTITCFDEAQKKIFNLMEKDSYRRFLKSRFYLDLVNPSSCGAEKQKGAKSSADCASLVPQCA
RGS4 act: RGS4 potentiation or activation; HEK293 M3R/inducible RGS4, carbachol calcium flux Fluo4; hits give low values; B-score at 10 µM; hit rate 0.92% among 310,000; AID 463111;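 active = B-score of the integrated calcium signal more than 4 SD below the library mean, with starting fluorescence not abnormally high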;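 also: negative B-score means reduced calcium response which marks RGS4 activation or potentiation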
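Assay system: HEK293 FlpIn-TREx cells, stable M3R, doxycycline-inducible RGS4 / Probe or stimulus: carbachol, ECmax concentration / Times: overnight RGS4 induction, 30 min dye load 37 °C, 20 min compound RT / Signal: kinetic calcium fluorescence imaging with Fluo4-AM dye, 2 µM / Measure: Agonist-evoked peak-minus-minimum fluorescence over baseline, integrated ratio, B score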
MrgX1 antag: blocks BAM8-22 activation of human MrgX1 receptor. Q96LB2. MRGX1-HEK293 calcium flux, Fluo-4, BAM8-22 antagonism; hits give low values. B-score at 10 µM. hit rate 1.3% among 310,000. AID 588676;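 active = calcium-response B-score plate-corrected more than 3 library SD below zero, starting fluorescence within 5 deviations, no agonist response on first addition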;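 also: peak minus trough fluorescence over baseline after final BAM8-22 challenge near maximal dose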
Target sequence (Q96LB2 whole entry, looked up): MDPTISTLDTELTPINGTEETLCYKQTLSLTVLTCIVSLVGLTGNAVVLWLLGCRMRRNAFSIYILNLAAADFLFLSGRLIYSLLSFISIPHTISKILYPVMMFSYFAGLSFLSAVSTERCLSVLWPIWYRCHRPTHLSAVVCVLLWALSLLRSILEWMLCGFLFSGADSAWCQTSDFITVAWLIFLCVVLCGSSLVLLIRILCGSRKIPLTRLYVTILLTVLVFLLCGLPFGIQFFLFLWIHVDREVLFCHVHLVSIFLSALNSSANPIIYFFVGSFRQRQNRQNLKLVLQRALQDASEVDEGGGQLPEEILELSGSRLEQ
MrgX1 ag: human MrgX1 receptor agonism, primary screen; Q96LB2; MrgX1-HEK293 cells, Fluo-4 calcium fluorescence, agonist mode; hits give high values; B-score at 10 µM; hit rate 0.44% among 310,000; AID 588627;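 active = calcium response B-score plate-corrected fluorescence ratio at least 3 library SD, with starting fluorescence B-score inside 5 SD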
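Material: MrgX1-expressing HEK293 cells; input: 15,000 cells per well; doses: test compound given as first of three sequential additions; schedule: overnight plating before 1 h dye loading; technique: Fluo-4 NW calcium-flux fluorescence, kinetic read; evaluation: baseline-normalised fluorescence change ratio, B-scored; control set: plate-wise positive and negative controls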
MrgX1 PAM: allosterically activates human MrgX1 receptor signaling; B-score at 10 µM; Q96LB2; AID 588675; MrgX1-HEK293, Fluo-4 calcium flux, FDSS; hits give high values; hit rate 0.63% among 310,000;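 active = plate-corrected calcium response at least 3 library SD above typical, normal starting fluorescence, not activating the receptor alone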;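 also: compound read alongside a low EC10 to EC30 dose of BAM8-22 agonist; peak minus trough fluorescence over baseline measured at the second addition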
Of the large screens only hits and unclear results are named; the others gave an inactive call.

COc1ccc(C(=O)NCCc2nnc3ccc(SCC(=O)NCc4ccccc4)nn23)cc1	none
O=C1C(Cl)=C(NC(=O)c2ccccc2)C(=O)C(Cl)=C1NC(=O)c1ccccc1	RGS4 inh 7.27
CCOC(=O)Cc1csc(NS(=O)(=O)c2ccc(NC(C)=O)cc2)n1	none
CCN(Cc1ccccc1)C(=O)c1oc2ccc(S(=O)(=O)N3CCOCC3)cc2c1C	none
CCOc1ccc(C(=O)Nc2cc(-c3nc4ccccc4[nH]3)ccc2C)cc1[N+](=O)[O-]	RGS4 act -7.08
CCCCN1C(=O)NC(NC(=O)c2ccco2)(C(F)(F)F)C1=O (configuration not stated)	none
CSc1nnc(C)c(=O)n1COC(=O)c1ccc([N+](=O)[O-])cc1	MrgX1 PAM 12.2
C/C(=N\Nc1cccc(Cl)c1)C1(C)N(O)C(C)(C)C(c2ccco2)=[N+]1[O-] (configuration not stated)	none
O=C(Cn1cc([N+](=O)[O-])cn1)Nc1nccs1	none
COc1cc(/C=C2\SC(=S)NC2=O)ccc1OS(=O)(=O)c1ccccc1	MrgX1 antag -6.06
CCOC(=O)C1=C(C)N=c2s/c(=C\c3ccc(OC(C)=O)cc3)c(=O)n2C1/C=C/c1ccccc1 (configuration not stated)	RGS4 act -11
O=C(Nc1cccnc1)c1cc(-c2ccccc2)on1	none
COc1ccccc1C(CNC(=O)c1cccc(S(=O)(=O)Nc2ccc(C)cc2)c1)N1CCCC1 (configuration not stated)	none
CCCN1CCC(=O)N([C@H](CN=[N+]=[N-])Cc2ccccc2)CC1	none
CCOC(=O)COc1ccc(S(=O)(=O)Nc2ccc3c(c2)OCO3)cc1	RGS4 act -8.5
Cc1nnc(SC(=O)N2c3ccccc3Sc3ccccc32)s1	RGS4 act -7
COc1ccc(OC)c(Nc2nc(N(C)c3ccccc3)nc(N)c2[N+](=O)[O-])c1	RGS4 act -8.1
COc1ccc(COC(=O)C2=C(C)NC(=O)NC2c2ccc(F)cc2)cc1 (configuration not stated)	none
Cc1cccc(C(=O)NNC(=O)CCC(=O)Nc2cccc(Cl)c2C)c1	MrgX1 antag -6.9
O=C(COc1ccccc1)Nc1sc2c(c1C(=O)NCc1cccnc1)CCCC2	none
O=C(Cc1ccc(Br)cc1)NCc1ccccc1	none
CC(C(=O)NN)c1ccc([N+](=O)[O-])cc1 (configuration not stated)	MrgX1 PAM 9.2
COC(=O)/C(=N/Nc1ccccc1OC)N1CCCc2ccccc21	none
COc1cccc2cc(-c3cn4cccc(C)c4n3)c(=O)oc12	MrgX1 ag 38.3
CCC(C)Sc1nnc(NC(=O)C2CCN(C(=O)c3ccco3)CC2)s1 (configuration not stated)	none
CCOc1ccc(NC(=O)C2C3C=CC4(O3)C2C(=O)N(Cc2cccnc2)C4C(=O)NC2CCCCC2)cc1 (configuration not stated)	none
CN1C2CCC1/C(=C\c1ccccc1)C(=O)/C2=C\c1ccccc1	MrgX1 PAM 12
COc1cc2c(cc1OC)CN(c1nc(-c3cccnc3)nc3ccccc13)CC2	RGS4 act -7.47
COc1cc(C2NC(C(=O)O)Cc3c2[nH]c2ccccc32)cc(OC)c1OC (configuration not stated)	none
O=C(Nc1ccc(Oc2ccccc2)cc1)C1CCN(c2c3c(nc4ncnn24)CCC3)CC1	RGS4 act -12
COc1cccc(-n2c(SCc3ccccn3)nc3c(c2=O)SCC3)c1	none
COc1ccccc1-c1nc2c(c(SCC(=O)N3CCCCC3)n1)Cc1c(CO)cnc(C)c1O2	RGS4 act -8.1
Cc1ccc(-n2nc3c(=O)n(C(C)C(=O)NCCCc4ccccc4)nc(C)c3c2C)cc1 (configuration not stated)	MrgX1 antag -4.5
O=C(CCC(=O)N(CC(=O)NC1CCCC1)Cc1ccccc1)Nc1nccs1	none
CCOc1ccccc1NC(=O)C(C)SCc1ccccc1 (configuration not stated)	none
Cc1ccc2[nH]c3c(c2c1)CN(C(=O)CN1CCN(c2cccc(C)c2C)CC1)CC3	none
COc1ccc(/C=C/C(=O)Nc2sc3c(c2C(=O)NCc2cccnc2)CCCC3)cc1	RGS4 act -8.7
Cc1c(Cc2ccccc2)sc(/N=C/c2c(O)ccc3ccccc23)c1C(N)=O	MrgX1 antag -7.62
C/C(=N\NC(N)=O)c1c(F)cccc1F	none
O=c1c2cc(Br)ccc2nc(-c2ccc([N+](=O)[O-])cc2)n1O	MrgX1 ag 133
COc1cc(/C=N/NC(=O)c2ccccn2)ccc1OC(=O)c1ccccc1Br	RGS4 act -8.1
CC(C)(C)C(=O)NC(=S)NNC(=O)C(c1ccccc1)c1ccccc1	RGS4 act -7.4, MrgX1 ag 156
CCOC(=O)c1nn(-c2ccccc2)c2nc(-c3ccc(OC)cc3)c(C#N)c(=O)n12	MrgX1 antag -4.9
CC1(C)CC[C@]2(C(=O)O)CC[C@]3(C)C(=CC[C@@H]4[C@@]5(C)CC[C@H](O)C(C)(C)[C@@H]5CC[C@]43C)[C@@H]2C1	none (no result: RGS4 inh, RGS4 act)
CN(Cc1ccccc1)C(=O)CCC1CCN(S(C)(=O)=O)CC1	none
CCS(=O)(=O)N1CCCC(C(=O)Oc2ccc(Br)cc2)C1 (configuration not stated)	none
CC(C)c1ccc(CNn2cnnc2)cc1	none
Cc1ccccc1C(OCCN(C(C)C)C(C)C)c1ccccc1 (configuration not stated)	RGS4 act -8.6
CCCC1=NN2C(=N)/C(=C\c3ccc(OCCOc4ccc(NC(C)=O)cc4)c(OC)c3)C(=O)N=C2S1	MrgX1 PAM 15
Cc1ccc(C2=NC3(CCCCC3)NC2=S)cc1	none
C#CCOCCOCCOCCNc1nc(N2CCN(C(=O)CCCCCCCCCCNC(=O)[C@H]([C@@H](C)CC)n3cc(CCCCCN)nn3)CC2)nc(N2CCN(C(=O)CCCCCCCCCCNC(=O)[C@H]([C@@H](C)CC)n3cc(CCCCN=C(N)N)nn3)CC2)n1	MrgX1 ag 81 (no result: RGS4 inh, RGS4 act)
COc1ccc(NS(=O)(=O)c2cccc(C(=O)NNC(=O)c3cccn3C)c2)cc1	none
CCOc1ccc(C2/C(=C(\O)c3ccc4c(c3)OCCO4)C(=O)C(=O)N2Cc2cccnc2)cc1OCC (configuration not stated)	none
CCN(CC)CCC(=O)N1c2ccccc2Sc2ccc(Cl)cc21	none
O=c1cc(N2CCCCC2)c(-c2ccccc2)nn1Cc1ccccc1Cl	RGS4 act -7.1
CCC(C)[C@H](NC(=O)N1CCC(C)CC1)C(=O)OC (some centres not stated)	none
O=C(Nc1ccc(Cl)cc1)OCc1cc(-c2ccccc2Cl)on1	none
O=C(Nc1ccccc1-c1nnc(SCc2ccccc2)o1)c1ccccc1	RGS4 act -7.39
CC1(C)[C@@H](O)CC[C@]2(C)C3C(O)C=C4[C@H]5C[C@@](C)(C(=O)O)CC[C@]5(C)CC[C@]4(C)[C@]3(C)CC[C@@H]12 (some centres not stated)	MrgX1 ag 29
CCOC(=O)C1=NN(C(=O)c2ccc(C)cc2)C(O)(c2ccc(Cl)cc2)C1 (configuration not stated)	RGS4 act -9.3, MrgX1 ag 54
Cc1cc(C(=O)NNS(=O)(=O)c2ccc(F)cc2)nn1C(C)(C)C	none
Cn1c(N2CCN(C(=O)Nc3ccc(F)cc3)CC2)nc2ccccc21	none
COc1cc(OC)c(C(=O)Nc2ccncc2)cc1OC	none
